Experimental data as given in ChEMBL document CHEMBL1132454 (J Med Chem, 1999).

Experiments:
[1] = biological target: T1, Sodium-dependent dopamine transporter (Rattus norvegicus, UniProt P23977); experiment: Inhibition of Dopamine uptake in male Sprague-Dawley rats using [3H]DA ligand
[2] = biological target: T1, Sodium-dependent dopamine transporter; experiment: (§1) Binding affinity Sprague-Dawley rats using [3H]WIN-35428 ligand
How it was run: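 Rat caudate-putamen membranes washed in ice-cold Krebs-HEPES pH 7.4, ~0.3% w/v (150–300 μg protein). Drug added 5 min before 1.5 nM [3H]WIN 35,428; 1 h on ice; filtration.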

[3] = biological target: T2, Norepinephrine transporter (Rattus norvegicus, UniProt Q9WTR4); experiment: The compound was tested for binding affinity nisoxatine ligand; IA = inactive
How it was run: (§2)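 Rat frontal cortex membranes (male Sprague–Dawley) in 50 mM Tris/120 mM NaCl/5 mM KCl pH 7.4; 8 mg wet tissue with 0.5 nM [3H]nisoxetine, 60 min at 0–4 °C; 1 μM desipramine for nonspecific; filtration, scintillation counting.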

[4] = biological target: T3, Sodium-dependent serotonin transporter (Rattus norvegicus, UniProt P31652); experiment: Binding affinity against Serotonin transporter in male Sprague-Dawley rats using [3H]paroxetine ligand; IA = inactive
How it was run: (§3)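 Frozen rat midbrain membranes in 50 mM Tris, 120 mM NaCl, 5 mM KCl pH 7.4; 1.5 mg wet tissue per tube with 0.2 nM [3H]paroxetine, 90 min at room temperature; nonspecific defined with 1 μM citalopram; filtration and scintillation counting.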

[5] = biological target: T2, Norepinephrine transporter; experiment: (§4) The compound was tested for binding affinity nisoxatine ligand; how it was run: as §2
[6] = (§5) Binding affinity of Sigma opioid receptor type 1 in Guinea pig brain membranes using [3H]pentazocine ligand; assay type: cell membranes, Membrane
How it was run: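 σ1 sites: guinea pig brain membranes minus cerebella (350–500 μg protein) with 3 nM [3H](+)-pentazocine in 50 mM Tris-HCl pH 8.0, 120 min at 25 °C; 10 μM haloperidol for nonspecific; filtration on polyethyleneimine-soaked filters. IC50 converted to Ki via Cheng–Prusoff.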

[7] = biological target: T3, Sodium-dependent serotonin transporter; experiment: (§6) Binding affinity against Serotonin transporter in male Sprague-Dawley rats using [3H]paroxetine ligand; how it was run: as §3
[8] = biological target: Sigma intracellular receptor 2 (Rattus norvegicus, UniProt Q5U3Y7); experiment: The compound was tested for binding affinity of Sigma opioid receptor type 2 in rat liver membranes using [3H]DTG ligand; assay type: cell membranes, Membrane
How it was run: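 σ2 sites: male Sprague–Dawley rat liver membranes (160 μg protein), 5 nM [3H]DTG plus 1 μM dextrallorphan masking σ1, 50 mM Tris-HCl pH 8.0, 120 min at 25 °C; 10 μM haloperidol nonspecific; filtration. IC50 converted to Ki by Cheng–Prusoff.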

[9] = biological target: T1, Sodium-dependent dopamine transporter; experiment: as §1; remark: listed apart in the source
How it was run: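 Rat caudate-putamen membranes washed in modified Krebs-HEPES buffer, pH 7.4; 150-300 μg protein per tube. Filtration read-out; Ki by nonlinear least-squares fit; at least three independent experiments.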

[10] = biological target: T2, Norepinephrine transporter; experiment: as §4; remark: listed apart in the source
How it was run: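 Male Sprague-Dawley rat frontal cortex membranes in 50 mM Tris, 120 mM NaCl, 5 mM KCl, pH 7.4; 8 mg original wet tissue per tube. Incubation with 0.5 nM [3H]nisoxetine for 60 min at 0-4 °C. Nonspecific binding with 1 μM desipramine. Filtration and scintillation counting; Ki from at least three experiments in triplicate.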

[11] = biological target: T3, Sodium-dependent serotonin transporter; experiment: as §6; remark: listed apart in the source
How it was run: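 Male Sprague-Dawley rat midbrain membranes in 50 mM Tris, 120 mM NaCl, 5 mM KCl, pH 7.4; 1.5 mg original wet tissue per tube. Incubation with 0.2 nM [3H]paroxetine for 90 min at room temperature. Nonspecific binding with 1 μM citalopram. Filtration and scintillation counting; Ki from at least three experiments in triplicate.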

[12] = as §5; assay type: cell membranes, Membrane; remark: listed apart in the source
How it was run: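 Guinea pig brain membranes (minus cerebella), 350–500 μg protein, with 3 nM [3H](+)-pentazocine in 50 mM Tris-HCl pH 8.0 for 120 min at 25 °C. Nonspecific binding with 10 μM haloperidol. Filtration, then overnight extraction and counting. IC50 from curve fit, converted to Ki by Cheng-Prusoff.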

T2 sequence (Q9WTR4 whole entry): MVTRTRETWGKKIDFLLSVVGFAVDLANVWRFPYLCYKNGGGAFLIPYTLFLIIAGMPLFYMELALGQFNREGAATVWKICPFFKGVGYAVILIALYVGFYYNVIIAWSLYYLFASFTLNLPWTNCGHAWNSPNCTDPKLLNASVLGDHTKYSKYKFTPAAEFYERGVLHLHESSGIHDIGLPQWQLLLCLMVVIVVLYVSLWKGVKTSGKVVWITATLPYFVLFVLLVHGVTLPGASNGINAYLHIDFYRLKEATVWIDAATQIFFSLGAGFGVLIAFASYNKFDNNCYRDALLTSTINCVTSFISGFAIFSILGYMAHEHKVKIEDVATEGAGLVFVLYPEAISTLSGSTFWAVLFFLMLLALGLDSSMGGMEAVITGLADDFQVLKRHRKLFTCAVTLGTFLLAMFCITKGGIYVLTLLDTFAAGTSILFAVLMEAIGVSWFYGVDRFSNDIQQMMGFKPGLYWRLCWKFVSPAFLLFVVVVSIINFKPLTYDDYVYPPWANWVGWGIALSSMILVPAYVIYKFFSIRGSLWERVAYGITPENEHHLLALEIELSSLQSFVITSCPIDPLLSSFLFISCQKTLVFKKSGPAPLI
Chain of Sigma intracellular receptor 2 (Q5U3Y7 whole entry, looked up): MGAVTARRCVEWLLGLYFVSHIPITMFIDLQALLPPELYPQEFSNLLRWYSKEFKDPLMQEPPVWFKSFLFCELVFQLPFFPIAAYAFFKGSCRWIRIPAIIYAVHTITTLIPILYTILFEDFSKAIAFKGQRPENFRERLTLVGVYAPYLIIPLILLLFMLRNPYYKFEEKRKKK
T1 sequence (P23977 whole entry): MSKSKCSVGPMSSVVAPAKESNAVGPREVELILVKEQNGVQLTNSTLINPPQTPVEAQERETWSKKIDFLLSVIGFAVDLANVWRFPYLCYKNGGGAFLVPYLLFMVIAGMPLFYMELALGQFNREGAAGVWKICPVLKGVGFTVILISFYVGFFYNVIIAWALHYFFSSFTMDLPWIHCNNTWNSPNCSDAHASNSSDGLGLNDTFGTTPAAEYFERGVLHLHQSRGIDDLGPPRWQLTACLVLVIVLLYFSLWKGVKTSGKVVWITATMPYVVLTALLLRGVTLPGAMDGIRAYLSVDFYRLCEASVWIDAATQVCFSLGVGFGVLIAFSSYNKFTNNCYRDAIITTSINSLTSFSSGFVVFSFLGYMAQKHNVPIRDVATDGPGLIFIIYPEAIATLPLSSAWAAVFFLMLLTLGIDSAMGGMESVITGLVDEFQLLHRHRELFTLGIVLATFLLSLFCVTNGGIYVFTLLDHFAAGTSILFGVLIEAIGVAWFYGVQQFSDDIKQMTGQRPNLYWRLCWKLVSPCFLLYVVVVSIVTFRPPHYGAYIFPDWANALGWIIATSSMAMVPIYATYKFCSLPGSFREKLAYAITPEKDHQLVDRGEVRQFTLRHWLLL
T3 sequence (P31652 whole entry): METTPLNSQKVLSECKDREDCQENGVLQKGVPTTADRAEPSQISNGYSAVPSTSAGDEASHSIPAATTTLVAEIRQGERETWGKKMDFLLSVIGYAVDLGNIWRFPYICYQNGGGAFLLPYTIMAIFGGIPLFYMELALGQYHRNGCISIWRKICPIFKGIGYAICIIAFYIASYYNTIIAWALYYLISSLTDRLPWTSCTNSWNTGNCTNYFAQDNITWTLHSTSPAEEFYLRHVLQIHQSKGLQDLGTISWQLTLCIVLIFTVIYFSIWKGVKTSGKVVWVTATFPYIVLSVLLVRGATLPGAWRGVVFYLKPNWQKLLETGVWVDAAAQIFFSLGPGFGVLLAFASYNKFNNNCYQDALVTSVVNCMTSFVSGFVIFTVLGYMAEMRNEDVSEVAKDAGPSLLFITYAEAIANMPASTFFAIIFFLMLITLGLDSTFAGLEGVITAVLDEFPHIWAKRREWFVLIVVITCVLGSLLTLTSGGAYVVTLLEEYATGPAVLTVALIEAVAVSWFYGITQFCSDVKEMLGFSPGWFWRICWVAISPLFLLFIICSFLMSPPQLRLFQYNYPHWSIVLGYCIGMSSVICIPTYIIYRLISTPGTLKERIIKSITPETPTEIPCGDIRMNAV

| SMILES | IC50 [1] [nM] | Ki [2] [nM] | Ki [3] | Ki [4] | Ki [5] [nM] | Ki [6] [nM] | Ki [7] [nM] | Ki [8] [nM] | Ki [9] [nM] | Ki [10] [nM] | Ki [11] [nM] | Ki [12] [nM] |
| --- | --- | --- | --- | --- | --- | --- | --- | --- | --- | --- | --- | --- |
| Clc1ccccc1N1CCN(CCCn2c3ccccc3c3ccccc32)CC1 | 2770 | 113000 | Not Active | Not Active | – | – | – | – | – | – | – | – |
| C[C@H]1CN(CCCn2c3ccccc3c3ccccc32)C[C@H](C)N1C | 472 | 436 | – | – | 9370 | 552 | 373 | 230 | – | – | – | – |
| C[C@H]1CN(CCCn2c3ccccc3c3ccccc32)C[C@H](C)N1CCCc1ccccc1 | 639 | 263 | – | – | 2490 | 104 | 44.5 | 145 | – | – | – | – |
| C[C@H]1CN(CCCN(c2ccccc2)c2ccccc2)C[C@H](C)N1 | 1060 | 813 | – | – | 6810 | 138 | 13100 | 351 | – | – | – | – |
| C[C@H]1CN(CCCN(c2ccccc2)c2ccccc2)C[C@H](C)N1CCCc1ccccc1 | 36.6 | 61 | – | – | 3640 | 97.2 | 219 | 183 | – | – | – | – |
| C[C@H]1CN(CCCn2c3ccccc3c3cc([N+](=O)[O-])ccc32)C[C@H](C)N1 | 111 | 109 | – | – | 4580 | 596 | 1170 | 193 | – | – | – | – |
| C[C@H]1CN(CCCn2c3ccc(Br)cc3c3cc(Br)ccc32)C[C@H](C)N1 | – | 3890 | – | – | 1300 | 4420 | 1130 | 675 | – | – | – | – |
| C[C@H]1CN(CCCn2c3ccc([N+](=O)[O-])cc3c3cc([N+](=O)[O-])ccc32)C[C@H](C)N1 | 3670 | – | – | – | – | – | – | – | 174000 | 3660 | 1850 | – |
| C[C@H]1CN(CCCn2c3ccccc3c3cc(N)ccc32)C[C@H](C)N1 | – | 2400 | – | – | 13900 | 5720 | 2100 | 1660 | – | – | – | – |
| C[C@@H]1CN(CCCn2c3ccc(Br)cc3c3cc(Br)cc(Br)c32)C[C@@H](C)N1 | – | – | – | – | – | – | – | – | 30300 | 8540 | 1610 | > 6000 |
| c1ccc(N2CCN(CCCn3c4ccccc4c4ccccc43)CC2)cc1 | 1820 | 4930 | – | Not Active | 4120 | – | – | – | – | – | – | – |
| C[C@@H]1CN(CCCn2c3ccccc3c3ccccc32)C[C@H](C)N1 [RIMCAZOLE] | 140 | 224 | – | – | 2160 | – | 825 | – | – | – | – | – |
